ChEMBL document CHEMBL3525926, “CYP2C9-mediated metabolic activation of losartan detected by a highly sensitive cell-based screening assay” (Drug Metab Dispos, 2011)

How the values were obtained:
Type in all cases: ADME, cell-based
Conditions in all cases: hepg2, 24 h
Cytochrome P450 2C9 [1] = biological target: T1, Cytochrome P450 2C9 (Homo sapiens, UniProt P11712); experiment: Metabolic activation assessed as CYP2C9 activation-induced cytotoxicity in human HepG2 cells transfected with human AdCYP2C9 at MOI 10 for 2 days in presence of siNrf2 at 50 to 200 uM after 24 hrs by WST-8 assay
How it was run: (§1)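 HepG2 cells reverse-transfected with 10 nM siNrf2 at seeding (1.0×10^4 cells/well), incubated 24 h, then infected with CYP2C9-expressing adenovirus (AdGFP as control) at MOI 10 for 2 days in 5% FBS medium. Drugs added for 24 h. Viability read by WST-8 (absorbance 450 nm) or CellTiter-Glo ATP luminescence. Expressed as % of untreated cells; means ± S.D., n = 3; two-tailed t test versus AdGFP cells.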

Cytochrome P450 2C9 [2] = biological target: T1, Cytochrome P450 2C9; experiment: Metabolic activation assessed as CYP2C9 activation-induced cytotoxicity in human HepG2 cells transfected with human AdCYP2C9 at MOI 10 for 2 days in presence of siNrf2 at 100 uM after 24 hrs by WST-8 assay; how it was run: as §1
Cytochrome P450 2C9 [3] = biological target: T1, Cytochrome P450 2C9; experiment: Metabolic activation assessed as CYP2C9 activation-induced cytotoxicity in human HepG2 cells transfected with human AdCYP2C9 at MOI 10 for 2 days in presence of siNrf2 at 25 to 100 uM after 24 hrs by WST-8 assay
Cytochrome P450 2C9 [4] = biological target: T1, Cytochrome P450 2C9; experiment: Metabolic activation assessed as CYP2C9 activation-induced cytotoxicity in human HepG2 cells transfected with human AdCYP2C9 at MOI 10 for 2 days in presence of siNrf2 at 25 to 75 uM after 24 hrs by WST-8 assay; how it was run: as §1
Cytochrome P450 2C9 [5] = biological target: T1, Cytochrome P450 2C9; experiment: Metabolic activation assessed as CYP2C9 activation-induced cytotoxicity in human HepG2 cells transfected with human AdCYP2C9 at MOI 10 for 2 days in presence of siScramble at 25 to 100 uM after 24 hrs by ATP assay
How it was run: (§2)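 HepG2 cells reverse-transfected with 10 nM scrambled control siRNA at seeding (1.0×10^4 cells/well), then after 24 h infected with CYP2C9-expressing adenovirus (AdGFP control) at MOI 10 for 2 days. Drugs added for 24 h. Viability by CellTiter-Glo ATP luminescence, as % of untreated cells; means ± S.D., n = 3; two-tailed t test versus AdGFP cells.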

Cytochrome P450 2C9 [6] = biological target: T1, Cytochrome P450 2C9; experiment: Metabolic activation assessed as CYP2C9 activation-induced cytotoxicity in human HepG2 cells transfected with human AdCYP2C9 at MOI 10 for 2 days in presence of siNrf2 at 100 to 200 uM after 24 hrs by WST-8 assay; how it was run: as §1
Cytochrome P450 2C9 [7] = biological target: T1, Cytochrome P450 2C9; experiment: Metabolic activation assessed as CYP2C9 activation-induced cytotoxicity in human HepG2 cells transfected with human AdCYP2C9 at MOI 10 for 2 days in presence of siScramble at 50 to 200 uM after 24 hrs by ATP assay; how it was run: as §2
Cytochrome P450 2C9 [8] = biological target: T1, Cytochrome P450 2C9; experiment: Metabolic activation assessed as CYP2C9 activation-induced cytotoxicity in human HepG2 cells transfected with human AdCYP2C9 at MOI 10 for 2 days in presence of siNrf2 at 50 to 200 uM after 24 hrs by ATP assay; how it was run: as §1

T1 sequence (P11712 whole entry): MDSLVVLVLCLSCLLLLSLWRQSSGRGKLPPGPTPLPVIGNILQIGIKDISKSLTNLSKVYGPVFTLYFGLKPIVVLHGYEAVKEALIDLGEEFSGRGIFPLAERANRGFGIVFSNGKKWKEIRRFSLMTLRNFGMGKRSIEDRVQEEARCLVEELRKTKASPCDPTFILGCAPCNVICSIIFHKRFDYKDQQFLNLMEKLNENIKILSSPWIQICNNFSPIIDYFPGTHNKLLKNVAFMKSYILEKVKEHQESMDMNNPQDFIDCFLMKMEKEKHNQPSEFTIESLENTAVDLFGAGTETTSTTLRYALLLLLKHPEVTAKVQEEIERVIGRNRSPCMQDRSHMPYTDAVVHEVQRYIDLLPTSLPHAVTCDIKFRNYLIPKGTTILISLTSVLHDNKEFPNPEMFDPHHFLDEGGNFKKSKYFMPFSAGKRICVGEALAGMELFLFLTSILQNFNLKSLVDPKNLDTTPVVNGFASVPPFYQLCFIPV

SMILES	Activity (Cytochrome P450 2C9 [3])	further results
CC(C)n1c(/C=C/C(O)CC(O)CC(=O)O)c(-c2ccc(F)cc2)c2ccccc21 (stereo not drawn) [FLUVASTATIN]		Activity (Cytochrome P450 2C9 [1]): Non-toxic; Activity (Cytochrome P450 2C9 [2]): Toxic
CCCc1nc2c(C)cc(-c3nc4ccccc4n3C)cc2n1Cc1ccc(-c2ccccc2C(=O)O)cc1 [TELMISARTAN]	Toxic	
CC(C)C(=O)Nc1ccc([N+](=O)[O-])c(C(F)(F)F)c1 [FLUTAMIDE]		Activity (Cytochrome P450 2C9 [4]): Non-toxic
CCCCc1ncc(/C=C(\Cc2cccs2)C(=O)O)n1Cc1ccc(C(=O)O)cc1 [EPROSARTAN]	Toxic	
CCCCc1nc(Cl)c(C=O)n1Cc1ccc(-c2ccccc2-c2nn[nH]n2)cc1	Non-toxic	
CCCCc1nc(Cl)c(CO)n1Cc1ccc(-c2ccccc2-c2nn[nH]n2)cc1 [LOSARTAN]	Toxic	Activity (Cytochrome P450 2C9 [5]): Non-toxic
CCCC(CCC)C(=O)O [VALPROIC ACID]		Activity (Cytochrome P450 2C9 [1]): Non-toxic
O=C(O)COc1ccc(C(=O)c2cccs2)c(Cl)c1Cl [TICRYNAFEN]		Activity (Cytochrome P450 2C9 [6]): Toxic; Activity (Cytochrome P450 2C9 [7]): Non-toxic; Activity (Cytochrome P450 2C9 [8]): Toxic
CCCCc1nc(Cl)c(C(=O)O)n1Cc1ccc(-c2ccccc2-c2nn[nH]n2)cc1 [CARBOXYLIC ACID METABOLITE]	Non-toxic	
CCCCC1=NC2(CCCC2)C(=O)N1Cc1ccc(-c2ccccc2-c2nnn[nH]2)cc1 [IRBESARTAN]	Toxic	
CN(C/C=C/C#CC(C)(C)C)Cc1cccc2ccccc12 [TERBINAFINE]	Toxic	Activity (Cytochrome P450 2C9 [5]): Toxic
Cc1ccc(-c2nc3ccc(C)cn3c2CC(=O)N(C)C)cc1 [ZOLPIDEM]	Toxic	
CCCCC(=O)N(Cc1ccc(-c2ccccc2-c2nnn[nH]2)cc1)[C@H](C(=O)O)C(C)C [VALSARTAN]	Toxic	
